Data on 1 compound can be found in ChEMBL document CHEMBL1212911, “Identification of potent and selective amidobipyridyl inhibitors of protein kinase D” (J Med Chem, 2010).

Molecules are shown by their SMILES. Activity calls are given as the source filed them. The calls are words filed in the database; no cut-off is given here.

Data set [1] deals with G protein-coupled receptor kinase 5 (Homo sapiens) (UniProt P34947). As to the kind of experiment: Inhibition of human GRK5. To be noted: concentration not given here. The procedure, abridged: (§1)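 Selectivity screen run externally (Invitrogen SelectScreen). Percent inhibition measured at 1 μM compound, mean of 2 measurements.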
Chain of G protein-coupled receptor kinase 5 (Homo sapiens) (P34947 whole entry, looked up): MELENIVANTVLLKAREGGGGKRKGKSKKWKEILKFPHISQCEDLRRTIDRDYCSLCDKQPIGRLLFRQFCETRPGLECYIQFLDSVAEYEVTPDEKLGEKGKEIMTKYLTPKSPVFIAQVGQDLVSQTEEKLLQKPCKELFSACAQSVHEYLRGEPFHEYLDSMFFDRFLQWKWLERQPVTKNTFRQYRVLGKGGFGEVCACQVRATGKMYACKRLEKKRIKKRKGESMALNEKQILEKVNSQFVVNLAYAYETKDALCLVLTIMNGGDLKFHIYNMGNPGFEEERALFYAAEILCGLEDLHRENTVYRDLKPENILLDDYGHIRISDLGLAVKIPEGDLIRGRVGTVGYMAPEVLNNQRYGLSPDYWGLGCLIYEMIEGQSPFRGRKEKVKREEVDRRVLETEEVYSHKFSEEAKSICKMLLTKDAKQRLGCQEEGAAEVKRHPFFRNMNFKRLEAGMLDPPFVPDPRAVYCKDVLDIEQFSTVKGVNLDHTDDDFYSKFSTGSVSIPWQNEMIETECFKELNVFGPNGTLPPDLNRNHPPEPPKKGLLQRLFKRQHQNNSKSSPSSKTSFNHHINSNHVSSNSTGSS
Data set [2] relates to Rattus norvegicus. Briefly: Ex vivo inhibition of PKD in PBMC isolated from Dahl salt-sensitive sc dosed rat assessed as inhibition of PMA-induced HDAC phosphorylation.
Data set [3] addresses T1, Calcium/calmodulin-dependent protein kinase type IV (Homo sapiens) (UniProt Q16566).
T1 sequence (whole entry): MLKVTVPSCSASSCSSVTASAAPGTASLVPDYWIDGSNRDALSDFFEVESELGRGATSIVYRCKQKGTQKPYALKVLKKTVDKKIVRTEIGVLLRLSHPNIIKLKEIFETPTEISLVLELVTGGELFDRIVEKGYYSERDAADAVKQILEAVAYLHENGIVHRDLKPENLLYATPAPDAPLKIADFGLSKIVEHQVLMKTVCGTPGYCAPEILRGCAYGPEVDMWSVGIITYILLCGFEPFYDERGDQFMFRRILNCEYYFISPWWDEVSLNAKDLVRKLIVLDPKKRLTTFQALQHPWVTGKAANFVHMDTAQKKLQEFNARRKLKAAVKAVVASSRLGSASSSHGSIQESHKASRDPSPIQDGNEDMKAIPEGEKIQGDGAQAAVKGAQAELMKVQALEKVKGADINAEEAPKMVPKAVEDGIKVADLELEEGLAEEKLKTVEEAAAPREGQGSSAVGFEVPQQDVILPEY
As to the kind of experiment: Inhibition of human CaMK4. The following applies: concentration not given here. The procedure, abridged:
as §1

The nature of data set [4]: AUC (0 to 8 hrs) in Dahl salt-sensitive rat at 50 mg/kg, sc. Type of data set: ADME, organism-based. On the set-up: time < 8 hr, dose 50 mg/kg, route subcutaneous. To be noted: plasma. The procedure, abridged:
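Dahl salt-sensitive rats given 50 mg/kg sc in 10% 1 N HCl, 90% Captisol in pH buffer (10%). Plasma exposure followed over time to give AUC.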

Data set [5] is described as follows: Inhibition of PKC-mediated phosphorylation of Ser744/748.
The species entered for data set [6] is Rattus norvegicus. As to the kind of experiment: Inhibition of PMA-induced PKD autophosphorylation in Dahl salt-sensitive rat PBMC. The procedure, abridged:
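Male Dahl salt-sensitive rats, 6–7 weeks old, were switched from a 0.49% to an 8.0% NaCl diet for 2 weeks. Dosing was daily sc (1.0 mL/kg) with vehicle (10% 1 N HCl/90% of 10% captisol, pH 4.6 buffer) or 0.5, 1.5 or 5 mg/kg compound. On day 14, PBMCs were isolated and stimulated with PMA. The read-out was PKD Ser916 autophosphorylation.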

Data set [7] deals with T2, Protein kinase C epsilon type (Homo sapiens) (UniProt Q02156).
T2 sequence (whole entry): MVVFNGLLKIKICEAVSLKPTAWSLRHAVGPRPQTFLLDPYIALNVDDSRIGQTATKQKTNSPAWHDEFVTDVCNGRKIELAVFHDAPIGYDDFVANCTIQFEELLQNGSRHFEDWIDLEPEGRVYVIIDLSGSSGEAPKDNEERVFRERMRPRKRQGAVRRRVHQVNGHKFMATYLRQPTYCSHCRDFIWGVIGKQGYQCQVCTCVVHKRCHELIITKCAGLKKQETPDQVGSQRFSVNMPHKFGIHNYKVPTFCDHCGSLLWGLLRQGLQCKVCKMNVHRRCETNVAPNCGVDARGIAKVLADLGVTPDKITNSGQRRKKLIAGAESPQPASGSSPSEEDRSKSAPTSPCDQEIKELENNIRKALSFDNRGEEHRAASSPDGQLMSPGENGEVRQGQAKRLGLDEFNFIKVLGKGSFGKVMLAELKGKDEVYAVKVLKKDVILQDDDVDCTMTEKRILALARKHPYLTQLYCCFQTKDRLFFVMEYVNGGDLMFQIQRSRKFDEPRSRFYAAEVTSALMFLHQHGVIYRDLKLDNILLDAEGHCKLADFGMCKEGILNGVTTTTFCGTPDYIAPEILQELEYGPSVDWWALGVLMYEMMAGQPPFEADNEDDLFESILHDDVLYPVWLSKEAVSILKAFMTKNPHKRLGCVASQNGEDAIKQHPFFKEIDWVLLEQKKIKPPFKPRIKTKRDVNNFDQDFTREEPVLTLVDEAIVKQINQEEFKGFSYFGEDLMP
As to the kind of experiment: Inhibition of PKCepsilon. The following applies: concentration not given here.

In data set [8] the target is T3, Serine/threonine-protein kinase D1 (Homo sapiens) (UniProt Q15139).
T3 sequence (whole entry): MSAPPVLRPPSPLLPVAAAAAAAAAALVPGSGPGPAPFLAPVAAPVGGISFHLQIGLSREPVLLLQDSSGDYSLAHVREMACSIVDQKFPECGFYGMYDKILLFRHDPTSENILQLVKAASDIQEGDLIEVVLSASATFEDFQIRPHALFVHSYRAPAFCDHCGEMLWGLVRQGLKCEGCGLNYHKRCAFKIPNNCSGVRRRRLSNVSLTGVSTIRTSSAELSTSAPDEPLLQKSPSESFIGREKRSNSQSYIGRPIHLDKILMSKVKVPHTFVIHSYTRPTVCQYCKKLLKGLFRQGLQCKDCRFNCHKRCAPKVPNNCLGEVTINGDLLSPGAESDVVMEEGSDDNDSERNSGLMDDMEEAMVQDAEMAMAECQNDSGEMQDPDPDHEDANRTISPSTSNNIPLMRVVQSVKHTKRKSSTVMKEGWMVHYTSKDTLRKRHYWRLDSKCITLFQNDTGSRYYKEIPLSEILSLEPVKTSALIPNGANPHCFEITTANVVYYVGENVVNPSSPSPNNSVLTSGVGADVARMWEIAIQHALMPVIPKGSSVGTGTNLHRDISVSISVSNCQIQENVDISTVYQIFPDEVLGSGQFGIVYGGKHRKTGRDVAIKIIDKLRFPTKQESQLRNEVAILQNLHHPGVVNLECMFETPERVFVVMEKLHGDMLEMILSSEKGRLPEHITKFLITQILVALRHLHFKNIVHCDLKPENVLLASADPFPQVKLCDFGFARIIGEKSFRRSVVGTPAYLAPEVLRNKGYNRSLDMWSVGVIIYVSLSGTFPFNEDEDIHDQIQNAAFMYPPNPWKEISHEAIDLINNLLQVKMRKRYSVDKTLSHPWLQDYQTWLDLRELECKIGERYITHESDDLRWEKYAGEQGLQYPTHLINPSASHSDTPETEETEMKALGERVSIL
Briefly: Inhibition of PKD1 autophosphorylation at 1 uM.

For data set [9], the target named is Protein kinase C delta type (Homo sapiens) (UniProt Q05655). Briefly: Inhibition of human PKCdelta. The following applies: concentration not given here. The procedure, abridged: as §1
Chain of Protein kinase C delta type (Homo sapiens) (Q05655 whole entry, looked up): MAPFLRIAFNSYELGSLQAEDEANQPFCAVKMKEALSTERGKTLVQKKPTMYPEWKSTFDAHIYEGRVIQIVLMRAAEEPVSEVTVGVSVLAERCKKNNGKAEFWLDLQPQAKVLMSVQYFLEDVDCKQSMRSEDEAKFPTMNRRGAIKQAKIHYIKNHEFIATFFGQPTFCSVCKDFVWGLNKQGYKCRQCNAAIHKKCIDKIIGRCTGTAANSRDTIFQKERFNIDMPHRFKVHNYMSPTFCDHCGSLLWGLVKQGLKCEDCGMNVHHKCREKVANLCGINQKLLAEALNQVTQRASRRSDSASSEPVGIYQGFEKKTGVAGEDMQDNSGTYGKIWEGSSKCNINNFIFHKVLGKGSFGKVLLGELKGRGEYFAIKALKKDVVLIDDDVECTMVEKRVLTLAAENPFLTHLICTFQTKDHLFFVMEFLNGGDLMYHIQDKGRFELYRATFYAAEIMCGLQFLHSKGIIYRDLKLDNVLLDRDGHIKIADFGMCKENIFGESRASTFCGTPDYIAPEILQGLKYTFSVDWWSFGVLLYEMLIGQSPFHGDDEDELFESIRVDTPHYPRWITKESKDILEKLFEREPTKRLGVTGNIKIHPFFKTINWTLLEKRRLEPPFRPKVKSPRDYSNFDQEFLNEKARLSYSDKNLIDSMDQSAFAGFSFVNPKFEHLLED
In data set [10] the target is Calcium/calmodulin-dependent protein kinase type II subunit delta (Homo sapiens) (UniProt Q13557). As to the kind of experiment: Inhibition of human CaMK2delta. The following applies: concentration not given here. The procedure, abridged:
as §1

Data set [11] deals with Pkd1 (Rattus norvegicus) (UniProt Q9ERV0). Briefly: Inhibition of PKD1 in rat ventricular myosyte assessed as inhibition of HDAC5 neuclear export. The procedure, abridged:
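Neonatal rat ventricular myocytes infected with adenovirus encoding GFP-HDAC5 and plated on gelatin-coated wells. Cells exposed to compound and stimulated with PGF2α for 2 h, then fixed. Cytoplasmic versus nuclear GFP intensity quantified by high-content imaging.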

In data set [12] the target is Serine/threonine-protein kinase MARK2 (Homo sapiens) (UniProt Q7KZI7). As to the kind of experiment: Inhibition of human MARK2. The following applies: concentration not given here. The procedure, abridged: as §1
Chain of Serine/threonine-protein kinase MARK2 (Homo sapiens) (Q7KZI7 whole entry): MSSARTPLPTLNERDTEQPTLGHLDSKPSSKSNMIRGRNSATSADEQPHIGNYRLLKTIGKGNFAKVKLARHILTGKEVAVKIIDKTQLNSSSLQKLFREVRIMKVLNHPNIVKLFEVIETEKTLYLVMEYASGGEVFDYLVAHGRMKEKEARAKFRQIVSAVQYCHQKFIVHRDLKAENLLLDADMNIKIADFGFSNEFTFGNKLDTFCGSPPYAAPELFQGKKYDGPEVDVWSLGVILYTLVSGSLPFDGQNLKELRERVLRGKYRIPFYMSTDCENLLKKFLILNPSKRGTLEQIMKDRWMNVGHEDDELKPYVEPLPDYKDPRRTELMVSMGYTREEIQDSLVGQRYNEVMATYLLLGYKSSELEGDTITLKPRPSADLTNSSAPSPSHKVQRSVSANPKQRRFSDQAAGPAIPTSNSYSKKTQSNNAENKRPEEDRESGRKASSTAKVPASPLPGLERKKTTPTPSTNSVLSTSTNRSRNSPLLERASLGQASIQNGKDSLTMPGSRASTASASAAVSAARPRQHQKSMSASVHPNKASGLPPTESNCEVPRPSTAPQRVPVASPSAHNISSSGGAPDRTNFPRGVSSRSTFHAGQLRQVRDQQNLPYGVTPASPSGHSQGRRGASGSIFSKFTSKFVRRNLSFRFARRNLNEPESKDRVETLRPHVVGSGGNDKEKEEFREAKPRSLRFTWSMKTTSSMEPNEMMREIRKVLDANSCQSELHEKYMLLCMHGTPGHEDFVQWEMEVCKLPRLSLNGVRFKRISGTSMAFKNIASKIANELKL

Chain of Calcium/calmodulin-dependent protein kinase type II subunit delta (Homo sapiens) (Q13557 whole entry): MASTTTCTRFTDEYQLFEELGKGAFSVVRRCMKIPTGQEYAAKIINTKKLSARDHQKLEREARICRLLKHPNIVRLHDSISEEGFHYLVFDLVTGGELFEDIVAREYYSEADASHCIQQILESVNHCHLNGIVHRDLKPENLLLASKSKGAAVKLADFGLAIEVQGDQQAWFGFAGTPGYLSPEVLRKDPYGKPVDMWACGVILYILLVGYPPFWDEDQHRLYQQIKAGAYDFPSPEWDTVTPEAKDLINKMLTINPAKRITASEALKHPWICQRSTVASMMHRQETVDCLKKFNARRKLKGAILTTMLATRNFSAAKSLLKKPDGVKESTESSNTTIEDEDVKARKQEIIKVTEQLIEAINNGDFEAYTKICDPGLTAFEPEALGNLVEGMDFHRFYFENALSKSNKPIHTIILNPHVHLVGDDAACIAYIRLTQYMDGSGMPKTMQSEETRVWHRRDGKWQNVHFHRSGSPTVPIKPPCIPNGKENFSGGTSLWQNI

As a reminder, the inhibition is the drop in the measured response relative to a control, in per cent. For orientation: AUC(0-t) means exposure summed from dosing to a finite time, without extrapolation to infinity. Take `NC(=O)c1cc(-c2ccnc(NC3CCCCC3)c2)nc(N2CCNCC2)c1`: the inhibition in data set [1] is 2%; in [3], 1%; in [7], -3%; in data set [9] it was 22%; in data set [10], 26%; in data set [12] it was 27%. In data set [2], the outcome was Active. In addition, the exposure AUC(0-t) at 8 h in [4] came out at 25.8 µM·h. For the same compound, the inhibition result in data set [5] and in [6] was “inactive” throughout. Further, the inhibition entry in data set [8] and in data set [11] was “Active” throughout.
